High-throughput results: PubChem BioAssay, Broad Institute
SIRT5 block: SIRT5 desuccinylase inhibitors, primary screen, biochemical, fluorescence imaging, single point, set 5; NAD-dependent protein deacylase sirtuin-5, mitochondrial (Homo sapiens), Q9NXA8; Purified SirT5, succinyl-peptide AMC, trypsin-coupled fluorescence; inhibition, % at 15 µM; 1.1% of 330,000 active; AID 652115, 2013; in the data active means inhibition above about 15%
Target sequence (Q9NXA8 whole entry, looked up): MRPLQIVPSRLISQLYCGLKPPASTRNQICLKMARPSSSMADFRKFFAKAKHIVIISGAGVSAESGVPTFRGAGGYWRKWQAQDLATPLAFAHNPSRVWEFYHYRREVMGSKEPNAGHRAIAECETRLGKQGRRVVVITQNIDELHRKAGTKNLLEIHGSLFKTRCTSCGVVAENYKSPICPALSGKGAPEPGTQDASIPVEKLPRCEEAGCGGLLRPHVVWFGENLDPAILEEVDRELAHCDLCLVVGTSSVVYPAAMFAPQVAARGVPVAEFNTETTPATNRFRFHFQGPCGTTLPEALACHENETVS
Ecoli rRNA inh: reduced GFP signal of wild-type E. coli, primary screen, bacterial rRNA inhibitor project, GFP/RFP fluorescence, OD600, single point; E. coli WT GFP vs humanized-ribosome RFP mutants, 24 h; active compounds read low; DMSO median 0, no signal -100; GFP signal change (wild-type ribosome), % (concentration not given with the values); 1.6% of 350,000 active; AID 720706, 2013;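 active means significant combined selectivity score with lowered wild-type GFP, culture density cut under 30%, mutant RFP and density less affected; inactive means any of these conditions unmet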
PGC1a acetyl inh: inhibitors of PGC1a acetylation signal, primary screen, cell-based, U2OS, AlphaScreen, inhibitor mode; 0.17% of 350,000 active; AID 651687, 2012; AlphaScreen anti-acetyl-lysine; with virally co-expressed GCN5 acetyltransferase; inhibition, % at 15.6 µM;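 active means every replicate shows inhibition of at least 40%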;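 further: 0% = neutral control wells and 100% = positive control wells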
Cneo AK release: Cryptococcus neoformans cell lysis inducers, primary screen, AK release luminescence, single concentration; AID 651654, 2012; lysis activity, % at 15 µM; C. neoformans lysis, adenylate kinase release luminescence, 4 h; normalised: neutral wells 0, clomiphene wells 100; 0.2% of 360,000 active;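 active means mean lysis activity across replicates of at least 80%, whatever share of replicates individually reach that level; inactive means mean lysis activity below 80%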
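Assay system: C. neoformans cells. Amount: yeast cell density of 5 × 10^6 cells/mL. Technique: AK luminescence. Buffer or medium: YPD. Times: static 4 h at 37 °C with compound, 1 h detection. Dosing: single-point compound dose. Read-out: lysis from increased AK signal.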
S100A4 MyoIIA: inhibitors of S100A4-myosin IIA peptide binding, primary screen, biochemical, fluorescence polarization, TAMRA-MyoIIA peptide. Protein S100-A4 (Homo sapiens), P26447. inhibition, % at 10.7 µM. 0.14% of 360,000 active;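 active means mean inhibition of at least 70% across replicates, with every replicate also reaching that level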
Target sequence (P26447 whole entry, looked up): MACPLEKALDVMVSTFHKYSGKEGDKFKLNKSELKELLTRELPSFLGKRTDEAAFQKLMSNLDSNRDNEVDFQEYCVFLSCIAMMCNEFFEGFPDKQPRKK
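Compound dosing: one dose per compound; test system: human S100A4 monomer with TAMRA-labelled myosin IIA peptide; probe or stimulus: TAMRA-labelled myosin IIA heavy-chain peptide probe, 5 nM; medium: HEPES buffer with Ca2+, pH 7.2; schedule: 5 min incubation before reading; benchmarks: neutral control DMSO, positive control TFP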
Statin myotox sup: suppressors of statin myotoxicity in C2C12 myotubes, primary screen, cell-based, single point, plate reader; rescue of ATP level, % at 7.49 µM; C2C12 myotubes + simvastatin, ATP luminescence, 48 h; scaled: DMSO 0, geranylgeraniol control 100; 0.78% of 330,000 active;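 active means mean ATP rescue above about 67%, or every replicate alone reaching that limit, limit read from the data, passing the limit was not always enough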;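 further: myotubes were challenged with 10 µM simvastatin during compound exposure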
* marks the source's active call; other numbers are inactive results; ? = inconclusive; nt = no result given. Compounds with a hit are over-represented: about 3% of the library has one in this group of screens.

SMILES	SIRT5 block	Ecoli rRNA inh	PGC1a acetyl inh	Cneo AK release	S100A4 MyoIIA	Statin myotox sup
O=C(CCl)N=c1sccn1Cc1ccc(Cl)cc1Cl	-6	-24	66*	nt	1	nt
O=C(NCCc1ccc(Cl)cc1)c1ccc2[nH]c(=O)c(=O)[nH]c2c1	-5	-25*	6	1	-6	0
COc1cccc(-c2ccc3c(c2)[C@H]2[C@H](CCN2C(=O)c2ccccc2F)[C@H](CO)N3C)c1	20*	-11	-10	0	6	2
C[C@@H]1CN([C@@H](C)CO)C(=O)c2cc(NC(=O)CCC(F)(F)F)ccc2O[C@H]1CN(C)S(=O)(=O)c1ccc(F)cc1	1	1	4	-2	3	-13
CS(=O)(=O)c1ccc(Sc2nc3ccccc3s2)c([N+](=O)[O-])c1	nt	nt	-5	-2	nt	nt
C[C@@H]1CN([C@H](C)CO)C(=O)c2cc(C3=CCCCC3)cnc2O[C@H]1CN(C)C(=O)Nc1cccc(F)c1	3	-2	-1	0	-7	?
Cc1[nH]n(-c2ccccc2)c(=O)c1N=Nc1cccc(C(=O)O)c1	0	-27*	14	-7	3	6
C[C@@H]1CN([C@H](C)CO)C(=O)c2cccc(NC(=O)c3cnccn3)c2O[C@H]1CN(C)S(=O)(=O)c1ccc(F)cc1	-10	5	17	nt	-1	-19
Cc1ccc(N2C(=O)c3ccc(C(=O)Nc4cccnc4)cc3C2=O)c(C)c1	nt	nt	17	3	nt	90*
C=C1C(=O)C23C(O)C1CCC2C12COC3(O)C(O)C1C(C)(C)CCC2O (stereo not drawn)	nt	nt	-14	-2	6	110*
COc1ccc(NC(=O)Nc2ccc3c(c2)C(=O)N([C@@H](C)CO)C[C@@H](C)[C@@H](CN(C)Cc2ccncc2)O3)cc1	27*	-1	3	-1	-5	-1
CN(C)CC#Cc1ccc([C@H]2[C@H](CO)N3CCCCN(C(=O)C4CCC4)C[C@@H]23)cc1	-2	4	-1	2	-9	5
Cc1cc(N)n(-c2ccc(S(=O)(=O)c3ccc(C(C)C)cc3)cc2)n1	-3	-26*	-10	nt	6	nt
CN(Cc1ccccc1)C1=CC(=[N+]2CCCCC2)CC(C)(C)C1	3	-51*	-1	0	-7	-775
O=C(O)CSc1nc(-c2ccccc2)nc2c1oc1ccccc12	nt	nt	5	-6	nt	120*
Cc1nnc(Sc2cc(NCCCO)c([N+](=O)[O-])c3nonc23)s1	1	-51	20	nt	-4	nt
COc1ccc(OC)c(-c2cc(C(=O)NCCCn3ccnc3)no2)c1	nt	nt	-1	nt	nt	161*
